Numbered stars: 1 amine (or outer) side, 2 acyl side, 3 side chain; on linkers, the order of the positions; unused ones are H or OH. Square brackets hold non-standard residues; d marks the D form. Peptide text beside a SMILES is read from it. * marks the point of attachment. X1 = N[C@@H](Cc1ccccc1)CN(CC(=O)[*:2])[*:1]; Phe(4-F) = N[C@@H](Cc1ccc(F)cc1)C(=O)O; N(NH2)2 = NN(N)*; NHNH2 = NN*

Twelve compounds from ChEMBL document CHEMBL1142699 (J Med Chem, 2005) can be followed below.

Assay [1] concerns the target T1, Nociceptin receptor (Homo sapiens, UniProt P41146). In words: Receptor binding affinity for recombinant human N/OFQ peptide receptor (NOP) expressed in chinese hamster ovary cells. The format is cell-based, CHO.
In assay [2] the target is Nociceptin receptor (Mus musculus, UniProt P35377). The assay is described as follows: Inhibition of electrically evoked contraction of mouse vas deferens. The assay is classed as functional. Put shortly:
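Vas deferens from male Swiss mice (25-30 g), in Mg2+-free Krebs at 33 °C under 0.3 g resting tension. Field-stimulated with 1 ms supramaximal pulses at 0.05 Hz; twitches recorded isotonically. After ~1 h equilibration, cumulative concentration-response curves in 0.5 log steps. […] 5-8 experiments.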

Assay [3] concerns the target Nociceptin receptor (Cavia porcellus, UniProt P47748). In words: Inhibition of electrically evoked contraction of guinea pig ileum. The format is functional, tissue-based. Put shortly:
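Guinea pig ileum from albino animals (250-300 g), in Krebs at 37 °C under 0.3 g resting tension. Field-stimulated with 1 ms supramaximal pulses at 0.05 Hz; twitches recorded isotonically. After ~1 h equilibration, cumulative concentration-response curves in 0.5 log steps. […] 5-8 experiments.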

Assay [4] has as its target Nociceptin receptor (Mus musculus) (UniProt P35377). The assay is described as follows: Maximal inhibition of electrically evoked contraction of mouse vas deferens. The assay is classed as functional, tissue-based.
Assay [5] addresses Nociceptin receptor (Cavia porcellus) (UniProt P47748). In words: Maximal inhibition of electrically evoked contraction of guinea pig ileum. The format is functional, tissue-based.
For assay [6] the target is unchanged. The assay is described as follows: Antagonistic potency against N/OFQ in electrically evoked contractions of guinea pig ileum at 1 uM. The format is functional, tissue-based.
For assay [7], the target named is Nociceptin receptor (Mus musculus) (UniProt P35377). The assay is described as follows: Inhibition of electrically evoked contraction of mouse vas deferens; Effect evident only in some tissues. Conditions: filed as agonist. The format is functional.
Assay [8] deals with Nociceptin receptor (Cavia porcellus) (UniProt P47748). In words: Inhibition of electrically evoked contraction of guinea pig ileum; Effect evident only in some tissues. The format is functional, tissue-based. Conditions: filed as agonist.
Assay [9] addresses Nociceptin receptor (Mus musculus) (UniProt P35377). In words: Maximal inhibition of electrically evoked contraction of mouse vas deferens; Effect evident only in some tissues. The format is functional. Conditions: filed as agonist.
Assay [10] shares this target. The assay is described as follows: Antagonistic potency against N/OFQ in electrically evoked contraction of mouse vas deferens at 1 uM. The assay is classed as functional, tissue-based. Put shortly: (§1)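 Male Swiss mice (25-30 g). Vas deferens in 5 mL baths of Mg2+-free Krebs at 33 °C, 0.3 g tension, field-stimulated with supramaximal 1 ms pulses at 0.05 Hz, isotonic recording.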

For assay [11], the target named is Nociceptin receptor (Cavia porcellus) (UniProt P47748). In words: Maximal inhibition of electrically evoked contraction of guinea pig ileum; Effect evident only in some tissues. The format is functional, tissue-based. The following applies: filed as agonist.
Assay [12] has as its target T1, Nociceptin receptor. In words: Inhibition of forskolin stimulated cAMP levels in CHO cells expressing the human NOP receptor (CHOhNOP).
The target of assay [13] is Nociceptin receptor (Mus musculus) (UniProt P35377). The assay is described as follows: Antagonistic potency against N/OFQ in electrically evoked contraction of mouse vas deferens at 0.1 uM. The assay is classed as functional, tissue-based. Put shortly: as §1

T1 sequence (P41146 whole entry): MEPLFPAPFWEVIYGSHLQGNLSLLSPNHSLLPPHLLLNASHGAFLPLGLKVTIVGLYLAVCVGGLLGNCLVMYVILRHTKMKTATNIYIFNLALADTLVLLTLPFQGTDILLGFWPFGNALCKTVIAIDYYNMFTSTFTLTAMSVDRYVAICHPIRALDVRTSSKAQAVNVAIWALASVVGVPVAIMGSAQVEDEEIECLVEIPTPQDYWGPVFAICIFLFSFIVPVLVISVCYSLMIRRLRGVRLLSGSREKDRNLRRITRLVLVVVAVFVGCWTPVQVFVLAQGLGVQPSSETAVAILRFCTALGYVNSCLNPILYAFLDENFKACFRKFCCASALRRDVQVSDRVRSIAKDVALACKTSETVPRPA
Sequence of Nociceptin receptor (Mus musculus, UniProt P35377) (P35377 whole entry): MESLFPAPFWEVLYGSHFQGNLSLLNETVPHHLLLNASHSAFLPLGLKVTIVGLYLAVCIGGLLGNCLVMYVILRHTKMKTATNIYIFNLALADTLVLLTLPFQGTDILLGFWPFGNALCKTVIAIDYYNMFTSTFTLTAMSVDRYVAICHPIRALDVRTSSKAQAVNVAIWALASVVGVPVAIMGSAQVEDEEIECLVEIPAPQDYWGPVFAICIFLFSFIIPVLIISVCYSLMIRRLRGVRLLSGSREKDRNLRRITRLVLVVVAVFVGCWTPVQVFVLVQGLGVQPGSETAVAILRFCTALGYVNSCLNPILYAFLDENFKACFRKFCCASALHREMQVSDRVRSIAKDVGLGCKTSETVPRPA
Sequence of Nociceptin receptor (Mus musculus) (P35377 whole entry): as above
Sequence of Nociceptin receptor (Cavia porcellus) (P47748 whole entry): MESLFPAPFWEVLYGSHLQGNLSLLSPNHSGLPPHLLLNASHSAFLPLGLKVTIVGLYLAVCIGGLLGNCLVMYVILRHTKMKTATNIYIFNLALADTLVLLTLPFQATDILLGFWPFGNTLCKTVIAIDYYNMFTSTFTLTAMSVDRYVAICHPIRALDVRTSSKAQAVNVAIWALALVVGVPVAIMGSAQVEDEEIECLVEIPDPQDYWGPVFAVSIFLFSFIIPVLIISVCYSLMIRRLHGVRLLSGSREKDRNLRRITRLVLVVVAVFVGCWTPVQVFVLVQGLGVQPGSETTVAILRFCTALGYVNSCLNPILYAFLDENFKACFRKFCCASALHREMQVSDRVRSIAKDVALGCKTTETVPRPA
Sequence of Nociceptin receptor (Cavia porcellus, UniProt P47748) (P47748 whole entry): as above

One may read the Ki as a measure of affinity in units of concentration, obtained from inhibition or displacement. Usually EC50 stands for the midpoint of the concentration-response curve. Consider `C[C@H](NC(=O)CNC(=O)[C@@H](NC(=O)[C@H](Cc1ccc(F)cc1)NC(=O)CNC(=O)CNC(=O)[C@@H](N)Cc1ccccc1)[C@@H](C)O)C(=O)N[C@@H](CCCNC(=N)N)C(=O)N[C@@H](CCCCN)C(=O)N[C@@H](CO)C(=O)N[C@@H](C)C(=O)N[C@@H](CCCNC(=N)N)C(=O)N[C@@H](CCCCN)C(=O)N[C@@H](CCCNC(=N)N)C(=O)N[C@@H](CCCCN)C(=O)N[C@@H](CC(N)=O)C(=O)N[C@@H](CCC(N)=O)C(N)=O`, for which, on Nociceptin receptor [1], the Ki is 0.00479 nM. Further, the 50% effective concentration (EC50) at Nociceptin receptor [2] was 0.437 nM; at Nociceptin receptor [3], 1.05 nM.
In general, Emax refers to the greatest response seen or fitted, relative to the assay's reference. For `C[C@H](NC(=O)CNC(=O)[C@@H](NC(=O)[C@H](Cc1ccccc1)NC(=O)CNC(=O)CNC(=O)[C@@H](N)Cc1ccccc1)[C@@H](C)O)C(=O)N[C@@H](CCCN=C(N)N)C(=O)N[C@@H](CCCCN)C(=O)N[C@@H](CO)C(=O)N[C@@H](C)C(=O)N[C@@H](CCCN=C(N)N)C(=O)N[C@@H](CCCCN)C(=O)N[C@@H](CCCN=C(N)N)C(=O)N[C@@H](CCCCN)C(=O)N[C@@H](CC(N)=O)C(=O)N[C@@H](CCC(=O)N(N)N)C(=O)NN`, the Emax in assay [4] worked out at 95%; in [5], 52%.
A word on the pKb: it is −log10 of the Kb, conventionally taken in molar units. Lower therefore signals a large Kb. As to `CC(C)C[C@H](NC(=O)[C@H](CCCCN)NC(=O)[C@H](CCCN=C(N)N)NC(=O)[C@H](C)NC(=O)[C@H](CO)NC(=O)[C@H](CCCCN)NC(=O)[C@H](CCCN=C(N)N)NC(=O)[C@H](C)NC(=O)CNC(=O)[C@@H](NC(=O)[C@H](Cc1ccc(F)cc1)NC(=O)CNC(=O)CNC(=O)CNCc1ccccc1)[C@@H](C)O)C(=O)N[C@@H](C)C(=O)N[C@@H](CC(N)=O)C(=O)N[C@@H](CCC(N)=O)C(N)=O`, the pKb in [6] stood at 7.16; in assay [10], 6.61. For the same compound, the Activity entry in [7] was “Agonist”. In addition, in assay [8], the “Log EC50” value was “Agonist”. In addition, the Emax result in [9] and in assay [11] was “Agonist” throughout.
Take `C[C@H](NC(=O)CNC(=O)[C@@H](NC(=O)[C@H](Cc1ccccc1)NC(=O)CNC(=O)CNC[C@@H](N)Cc1ccccc1)[C@@H](C)O)C(=O)N[C@@H](CCCN=C(N)N)C(=O)N[C@@H](CCCCN)C(=O)N[C@@H](CO)C(=O)N[C@@H](C)C(=O)N[C@@H](CCCN=C(N)N)C(=O)N[C@@H](CCCCN)C(=O)N[C@@H](CCCN=C(N)N)C(=O)N[C@@H](CCCCN)C(=O)N[C@@H](CC(N)=O)C(=O)N[C@@H](CCC(=O)N(N)N)C(=O)NN` (H-[X1]GFTGARKSARKRKNE(N(NH2)2)-NHNH2): the values for the pKb in assay [6] and in assay [10] were 7.47 and 8.04, respectively. Besides, the Activity result in [7] is “Agonist”. The “Log EC50” value in [8] is “Agonist”. Moreover, the Emax result in assay [9] and in [11] was “Agonist” throughout.
Regarding `C[C@H](NC(=O)CNC(=O)[C@@H](NC(=O)[C@H](Cc1ccccc1)NC(=O)CNC(=O)CNC(=O)[C@@H](N)Cc1ccccc1)[C@@H](C)O)C(=O)N[C@@H](CCCN=C(N)N)C(=O)N[C@@H](CCCCN)C(=O)N[C@@H](CO)C(=O)N[C@@H](C)C(=O)N[C@@H](CCCN=C(N)N)C(=O)N[C@@H](CCCCN)C(=O)N[C@@H](CCCN=C(N)N)C(=O)N[C@@H](CCCCN)C(=O)N[C@@H](CC(N)=O)C(=O)N[C@@H](CCC(N)=O)C(N)=O`, the inhibition constant (Ki) at Nociceptin receptor [1] is 0.00692 nM. For the same compound, the EC50 at Nociceptin receptor [2] was 0.759 nM; on Nociceptin receptor [12], 0.1 nM; on Nociceptin receptor [3], 1.12 nM.
Take `C[C@H](NC(=O)CNC(=O)[C@@H](NC(=O)[C@H](Cc1ccc(F)cc1)NC(=O)CNC(=O)CNC(=O)CNCc1ccccc1)[C@@H](C)O)C(=O)N[C@@H](CCCN=C(N)N)C(=O)N[C@@H](CCCCN)C(=O)N[C@@H](CO)C(=O)N[C@@H](C)C(=O)N[C@@H](CCCN=C(N)N)C(=O)N[C@@H](CCCCN)C(=O)N[C@@H](CCCN=C(N)N)C(=O)N[C@@H](CCCCN)C(=O)N[C@@H](CC(N)=O)C(=O)N[C@@H](CCC(=O)N(N)N)C(=O)NN`: the Activity entry in [7] was “Agonist”. In assay [8], the “Log EC50” value was “Agonist”. Moreover, the Emax result in assay [9] and in [11] was “Agonist” throughout. Moreover, the pKb was determined as 7.97 in assay [13] and 7.82 in assay [13] (Cavia porcellus).
Turning to `C[C@H](NC(=O)CNC(=O)[C@@H](NC(=O)[C@H](Cc1ccccc1)NC(=O)CNC(=O)CNC(=O)CNCc1ccccc1)[C@@H](C)O)C(=O)N[C@@H](CCCN=C(N)N)C(=O)N[C@@H](CCCCN)C(=O)N[C@@H](CO)C(=O)N[C@@H](C)C(=O)N[C@@H](CCCN=C(N)N)C(=O)N[C@@H](CCCCN)C(=O)N[C@@H](CCCN=C(N)N)C(=O)N[C@@H](CCCCN)C(=O)N[C@@H](CC(N)=O)C(=O)N[C@@H](CCC(N)=O)C(N)=O`, the Ki on Nociceptin receptor [1] is 0.129 nM.
Consider `CC(C)C[C@H](NC(=O)[C@H](CCCCN)NC(=O)[C@H](CCCN=C(N)N)NC(=O)[C@H](C)NC(=O)[C@H](CO)NC(=O)[C@H](CCCCN)NC(=O)[C@H](CCCN=C(N)N)NC(=O)[C@H](C)NC(=O)CNC(=O)[C@@H](NC(=O)[C@H](Cc1ccccc1)NC(=O)CNC(=O)CNC(=O)[C@@H](N)Cc1ccccc1)[C@@H](C)O)C(=O)N[C@@H](C)C(=O)N[C@@H](CC(N)=O)C(=O)N[C@@H](CCC(N)=O)C(=O)O` [NOCICEPTIN], for which the EC50 on Nociceptin receptor [2] was 5.37 nM; at Nociceptin receptor [3], 5.25 nM.
Take `CC(C)C[C@H](NC(=O)[C@H](CCCCN)NC(=O)[C@H](CCCNC(=N)N)NC(=O)[C@H](C)NC(=O)[C@H](CO)NC(=O)[C@H](CCCCN)NC(=O)[C@H](CCCNC(=N)N)NC(=O)[C@H](C)NC(=O)CNC(=O)[C@@H](NC(=O)[C@H](Cc1ccccc1)NC(=O)CNC(=O)CNC(=O)[C@@H](N)Cc1ccccc1)[C@@H](C)O)C(=O)N[C@@H](C)C(=O)N[C@@H](CC(N)=O)C(=O)N[C@@H](CCC(N)=O)C(=O)O`: the Emax in assay [4] turned out to be 95%; in assay [5] it was 58%.
Regarding `CC(C)C[C@H](NC(=O)[C@H](CCCCN)NC(=O)[C@H](CCCN=C(N)N)NC(=O)[C@H](C)NC(=O)[C@H](CO)NC(=O)[C@H](CCCCN)NC(=O)[C@H](CCCN=C(N)N)NC(=O)[C@H](C)NC(=O)CNC(=O)[C@@H](NC(=O)[C@H](Cc1ccc(F)cc1)NC(=O)CNC(=O)CNC(=O)[C@@H](N)Cc1ccccc1)[C@@H](C)O)C(=O)N[C@@H](C)C(=O)N[C@@H](CC(N)=O)C(=O)N[C@@H](CCC(N)=O)C(N)=O`, the Emax in assay [4] came to 92%; in assay [5], 56%. In addition, the EC50 was 2.57 nM at Nociceptin receptor [2] and 1.86 nM on Nociceptin receptor [3].
For `C[C@H](NC(=O)CNC(=O)[C@@H](NC(=O)[C@H](Cc1ccc(F)cc1)NC(=O)CNC(=O)CNC(=O)[C@@H](N)Cc1ccccc1)[C@@H](C)O)C(=O)N[C@@H](CCCN=C(N)N)C(=O)N[C@@H](CCCCN)C(=O)N[C@@H](CO)C(=O)N[C@@H](C)C(=O)N[C@@H](CCCN=C(N)N)C(=O)N[C@@H](CCCCN)C(=O)N[C@@H](CCCN=C(N)N)C(=O)N[C@@H](CCCCN)C(=O)N[C@@H](CC(N)=O)C(=O)N[C@@H](CCC(=O)N(N)N)C(=O)NN`, the Emax in [4] turned out to be 94%; in assay [5], 55%.
On to `C[C@H](NC(=O)CNC(=O)[C@@H](NC(=O)[C@H](Cc1ccc(F)cc1)NC(=O)CNC(=O)CNC[C@@H](N)Cc1ccccc1)[C@@H](C)O)C(=O)N[C@@H](CCCN=C(N)N)C(=O)N[C@@H](CCCCN)C(=O)N[C@@H](CO)C(=O)N[C@@H](C)C(=O)N[C@@H](CCCN=C(N)N)C(=O)N[C@@H](CCCCN)C(=O)N[C@@H](CCCN=C(N)N)C(=O)N[C@@H](CCCCN)C(=O)N[C@@H](CC(N)=O)C(=O)N[C@@H](CCC(=O)N(N)N)C(=O)NN` (H-[X1]G[Phe(4-F)]TGARKSARKRKNE(N(NH2)2)-NHNH2), for which the maximal response (Emax) in [4] was 53%; in assay [11] it was “Agonist”. Moreover, the “Log EC50” value in assay [8] is “Agonist”. Further, the figures for the pKb in assay [13] and in assay [13] (Cavia porcellus) were 9.2 and 8.48, respectively.
